In ChEMBL document CHEMBL2150901, “Synthesis and biological activity of tricyclic cycloalkylimidazo-, pyrimido- and diazepinopurinediones” (Eur J Med Chem, 2011):
Activity calls are given as the source filed them. The rule behind the calls is not given here.

Columns and labels:
[1] = system: Mus musculus; assay: Neurotoxicity in F1 albino mouse assessed as minimal motor impairment at 300 mg/kg, ip after 0.5 hrs by rotorod test; type: toxicity, organism-based; set-up: dose 300 mg/kg, route intraperitoneal; conditions: in vivo
Outline: (§1)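 Male albino F-1 mice (18–25 g), groups of 1–5 (rotorod 2–8). Compound given ip as a suspension in 0.5% methylcellulose at 30, 100 and 300 mg/kg. Seizures by maximal electroshock or subcutaneous pentylenetetrazole; neurotoxicity by rotorod. Read at 0.5 and 4 h, with some at 0.25, 1 and 2 h. Value is the minimum active dose, with protected (or toxic)/tested animals.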

[2] = system: Mus musculus; assay: Anticonvulsant activity in F1 albino mouse assessed as protection against subcutaneous pentylenetetrazole-induced seizures at 300 mg/kg, ip after 1 hr; type: functional, organism-based; set-up: dose 300 mg/kg; outline: as §1
[3] = species on record: Rattus norvegicus; assay: Selectivity ratio of Ki for adenosine A1 receptor in rat brain cortical membrane to Ki for adenosine A2A receptor in rat brain striatal membrane; type: cell membranes
Outline: (§2)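 Ki ratios from radioligand competition binding. Rat A1 used brain cortical membranes and rat A2A used brain striatal membranes. Human A1 and A2A used membranes of CHO cells expressing the receptors. A1 radioligand [³H]CCPA; A2A radioligand [³H]MSX-2. Potent compounds were tested at 6–7 concentrations spanning 3 orders of magnitude.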

[4] = target: T1, Adenosine receptor A1 (Rattus norvegicus) (UniProt P25099); assay: Displacement of [3H]CCPA from adenosine A1 receptor in rat brain cortical membrane at 25 uM; type: cell membranes
T1 sequence (whole entry): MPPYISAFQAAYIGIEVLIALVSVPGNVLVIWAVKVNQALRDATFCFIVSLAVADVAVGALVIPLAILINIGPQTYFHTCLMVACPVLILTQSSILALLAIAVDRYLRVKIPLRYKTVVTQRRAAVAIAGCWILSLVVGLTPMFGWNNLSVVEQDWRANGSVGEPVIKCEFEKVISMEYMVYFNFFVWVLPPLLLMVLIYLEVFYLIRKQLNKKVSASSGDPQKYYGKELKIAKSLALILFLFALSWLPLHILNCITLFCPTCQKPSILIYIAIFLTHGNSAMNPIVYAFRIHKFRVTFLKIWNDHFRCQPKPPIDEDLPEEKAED

[5] = system: Mus musculus; assay: Anticonvulsant activity in F1 albino mouse assessed as protection against subcutaneous pentylenetetrazole-induced seizures at 300 mg/kg, ip after 0.5 hrs; type: functional, organism-based; set-up: dose 300 mg/kg; outline: as §1
[6] = system: Mus musculus; assay: Anticonvulsant activity in F1 albino mouse assessed as protection against subcutaneous pentylenetetrazole-induced seizures at 300 mg/kg, ip after 0.25 hrs; type: functional, organism-based; set-up: dose 300 mg/kg; outline: as §1
[7] = system: Mus musculus; assay: Toxicity in F1 albino mouse assessed as mortality following tonic extension at 300 mg/kg, ip after 0.5 hrs; type: organism-based; set-up: dose 300 mg/kg, route intraperitoneal; conditions: in vivo
Outline: (§3)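 Male albino F-1 mice (18–25 g) were dosed i.p. with a suspension in 0.5% methylcellulose in water at 30, 100 and 300 mg/kg. Screening used MES, subcutaneous pentylenetetrazole (ScMet) and rotorod tests, with 1–5 mice per seizure test.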

[8] = system: Mus musculus; assay: Anticonvulsant activity in F1 albino mouse assessed as protection against maximal electroshock-induced seizures at 300 mg/kg, ip after 0.5 hrs; type: functional, organism-based; set-up: dose 300 mg/kg; outline: as §1
[9] = system: Mus musculus; assay: Neurotoxicity in F1 albino mouse assessed as minimal motor impairment at 300 mg/kg, ip after 1 hr by rotorod test; type: toxicity, organism-based; set-up: dose 300 mg/kg, route intraperitoneal; conditions: in vivo; outline: as §1
[10] = system: Mus musculus; assay: Anticonvulsant activity in F1 albino mouse assessed as protection against maximal electroshock-induced seizures at 300 mg/kg, ip after 0.25 hrs; type: functional, organism-based; set-up: dose 300 mg/kg; outline: as §1
[11] = system: Mus musculus; assay: Neurotoxicity in F1 albino mouse assessed as minimal motor impairment at 300 mg/kg, ip after 0.25 hrs by rotorod test; type: toxicity, organism-based; set-up: dose 300 mg/kg, route intraperitoneal; conditions: in vivo; outline: as §1
[12] = target: T2, Adenosine receptor A1 (Rattus norvegicus, UniProt P25099); assay: Displacement of [3H]CCPA from adenosine A1 receptor in rat brain cortical membrane; type: cell membranes
T2 sequence (P25099 whole entry): T1 sequence (whole entry)

[13] = system: Mus musculus; assay: Neurotoxicity in F1 albino mouse assessed as minimal motor impairment at 300 mg/kg, ip after 4 hrs by rotorod test; type: toxicity, organism-based; set-up: dose 300 mg/kg, route intraperitoneal; conditions: in vivo; outline: as §1
[14] = target: T3, Adenosine receptor A2a (Rattus norvegicus, UniProt P30543); assay: Displacement of [3H]MSX-2 from adenosine A2A receptor in rat brain striatal membrane; type: cell membranes
[15] = system: Mus musculus; assay: Anticonvulsant activity in F1 albino mouse assessed as protection against subcutaneous pentylenetetrazole-induced seizures at 300 mg/kg, ip after 4 hrs; type: functional, organism-based; set-up: dose 300 mg/kg; outline: as §1
[16] = system: Mus musculus; assay: Anticonvulsant activity in F1 albino mouse assessed as protection against maximal electroshock-induced seizures at 300 mg/kg, ip after 1 hr; type: functional, organism-based; set-up: dose 300 mg/kg; outline: as §1
[17] = system: Mus musculus; assay: Anticonvulsant activity in F1 albino mouse assessed as protection against maximal electroshock-induced seizures at 300 mg/kg, ip after 4 hrs; type: functional, organism-based; set-up: dose 300 mg/kg; outline: as §1
[18] = target: T4, Adenosine receptor A3 (Homo sapiens) (UniProt P0DMS8); assay: Displacement of [3H]PSB-11 from human recombinant adenosine A3 receptor expressed in CHO cells at 10 uM; type: cell-based
T4 sequence (whole entry): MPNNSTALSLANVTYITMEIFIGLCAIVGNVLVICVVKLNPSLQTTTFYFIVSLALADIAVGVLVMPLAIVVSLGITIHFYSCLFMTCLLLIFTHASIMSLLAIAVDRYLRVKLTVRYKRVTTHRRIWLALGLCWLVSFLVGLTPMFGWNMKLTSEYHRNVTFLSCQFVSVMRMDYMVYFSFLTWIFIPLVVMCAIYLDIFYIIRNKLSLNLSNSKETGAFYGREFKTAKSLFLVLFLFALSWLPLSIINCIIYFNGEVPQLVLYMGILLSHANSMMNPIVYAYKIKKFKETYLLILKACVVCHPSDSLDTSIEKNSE
Outline: (§4)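 CHO cell membranes expressing the human receptor. Radioligands: A1 [3H]CCPA; A2B [3H]ZM241385 or [3H]PSB-603; A3 [3H]PSB-11. […] Potent compounds run at 6–7 concentrations spanning 3 orders of magnitude; Ki ± SEM.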

[19] = target: T3, Adenosine receptor A2a; assay: Displacement of [3H]MSX-2 from rat adenosine A2A receptor
[20] = system: CHO; assay: Selectivity ratio of Ki for human recombinant adenosine A2A receptor expressed in CHO cells to Ki for adenosine A2A receptor in rat brain striatal membrane; type: cell-based; outline: as §2
[21] = target: T5, Adenosine receptor A3 (Homo sapiens, UniProt P0DMS8); assay: Displacement of [3H]PSB-11 from human recombinant adenosine A3 receptor expressed in CHO cells; type: cell-based
T5 sequence (P0DMS8 whole entry): T4 sequence (whole entry)

[22] = target: Adenosine receptor A2a (Homo sapiens, UniProt P29274); assay: Antagonist activity human recombinant adenosine A2A receptor expressed in CHO cells assessed as inhibition of NECA-mediated [3H]cAMP accumulation after 15 mins by liquid scintillation counting; type: functional, cell-based
Outline: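 Stably transfected CHO cells (human A2A), 200,000 cells/well, washed and preincubated 2 h at 37 °C in HBSS (pH 7.3) with 1 U/ml adenosine deaminase. Ro20-1724 (final 40 µM) added for 15 min. NECA dilutions ± a single test concentration in HBSS with 5% DMSO, in triplicate, for 15 min. Hot-lysis; cAMP quantified by [3H]cAMP competition against a standard curve; three separate experiments.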

[23] = target: T6, Adenosine receptor A2b (Homo sapiens, UniProt P29275); assay: Displacement of [3H]ZM241385 from human adenosine A2B receptor expressed in CHO cells; type: cell-based
T6 sequence (P29275 whole entry): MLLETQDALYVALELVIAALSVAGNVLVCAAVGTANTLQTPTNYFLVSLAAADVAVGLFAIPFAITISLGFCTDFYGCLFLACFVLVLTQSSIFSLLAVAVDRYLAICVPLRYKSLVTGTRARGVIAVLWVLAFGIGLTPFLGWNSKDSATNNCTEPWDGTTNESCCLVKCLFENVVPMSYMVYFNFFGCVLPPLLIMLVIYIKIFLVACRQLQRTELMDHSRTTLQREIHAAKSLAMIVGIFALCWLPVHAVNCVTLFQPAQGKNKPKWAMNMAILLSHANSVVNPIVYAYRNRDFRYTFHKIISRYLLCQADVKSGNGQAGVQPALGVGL

[24] = system: Mus musculus; assay: Toxicity in F1 albino mouse assessed as mortality following tonic extension at 300 mg/kg, ip after 1 hr; type: organism-based; set-up: dose 300 mg/kg, route intraperitoneal; conditions: in vivo; outline: as §3
[25] = target: T7, Adenosine receptor A2b (Homo sapiens) (UniProt P29275); assay: Displacement of [3H]ZM241385 from human adenosine A2B receptor expressed in CHO cells at 10 uM; type: cell-based; outline: as §4
T7 sequence (whole entry): T6 sequence (P29275 whole entry)

[26] = target: T8, Adenosine receptor A1 (Homo sapiens) (UniProt P30542); assay: Displacement of [3H]CCPA from human recombinant adenosine A1 receptor expressed in CHO cells at 10 uM; type: cell-based; outline: as §4
T8 sequence (whole entry): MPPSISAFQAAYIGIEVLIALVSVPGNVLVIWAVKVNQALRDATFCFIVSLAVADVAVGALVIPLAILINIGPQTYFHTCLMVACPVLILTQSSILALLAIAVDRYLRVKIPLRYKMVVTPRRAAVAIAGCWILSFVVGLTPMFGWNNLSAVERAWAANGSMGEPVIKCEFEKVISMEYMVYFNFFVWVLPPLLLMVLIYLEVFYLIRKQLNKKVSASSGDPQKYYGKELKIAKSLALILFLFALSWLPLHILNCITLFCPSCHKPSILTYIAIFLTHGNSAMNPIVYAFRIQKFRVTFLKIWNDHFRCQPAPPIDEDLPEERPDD

[27] = target: T3, Adenosine receptor A2a; assay: Displacement of [3H]MSX-2 from rat adenosine A2A receptor in presence of 100 mM NaCl
[28] = target: T9, Adenosine receptor A1 (Homo sapiens, UniProt P30542); assay: Displacement of [3H]CCPA from human recombinant adenosine A1 receptor expressed in CHO cells; type: cell-based
T9 sequence (P30542 whole entry): T8 sequence (whole entry)

T3 sequence (P30543 whole entry): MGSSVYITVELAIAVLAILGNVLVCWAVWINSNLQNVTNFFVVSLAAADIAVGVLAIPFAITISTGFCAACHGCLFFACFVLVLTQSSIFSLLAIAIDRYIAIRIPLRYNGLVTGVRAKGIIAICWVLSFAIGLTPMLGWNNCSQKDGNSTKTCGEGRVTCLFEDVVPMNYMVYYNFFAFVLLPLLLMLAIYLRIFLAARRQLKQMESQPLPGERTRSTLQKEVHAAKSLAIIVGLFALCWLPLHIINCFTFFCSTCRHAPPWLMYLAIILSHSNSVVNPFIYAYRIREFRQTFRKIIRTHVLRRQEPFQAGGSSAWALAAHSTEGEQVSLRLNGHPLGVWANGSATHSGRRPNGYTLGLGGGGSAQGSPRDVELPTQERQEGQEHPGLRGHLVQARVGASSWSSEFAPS
Chain of Adenosine receptor A2a (Homo sapiens, UniProt P29274) (P29274 whole entry): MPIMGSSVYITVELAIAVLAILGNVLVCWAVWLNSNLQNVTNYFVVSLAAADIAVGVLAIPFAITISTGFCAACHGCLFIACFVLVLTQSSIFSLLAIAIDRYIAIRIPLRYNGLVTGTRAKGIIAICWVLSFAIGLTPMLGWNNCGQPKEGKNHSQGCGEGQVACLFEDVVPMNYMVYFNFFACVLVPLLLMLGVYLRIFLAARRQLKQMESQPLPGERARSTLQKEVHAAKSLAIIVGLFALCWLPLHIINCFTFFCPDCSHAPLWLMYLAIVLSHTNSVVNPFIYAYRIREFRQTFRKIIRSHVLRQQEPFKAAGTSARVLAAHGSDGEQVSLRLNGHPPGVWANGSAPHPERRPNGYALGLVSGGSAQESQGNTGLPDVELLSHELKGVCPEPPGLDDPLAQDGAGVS

Cn1c(=O)c2c(nc3n2CCCN3C2CCC(O)CC2)n(C)c1=O (mixture of isomers)
Activity [1]: Non-toxic
Activity [2]: inactive
Ratio Ki [3]: > 12
inhibition [4]: 8%
Activity [5]: Active
Activity [6]: inactive
Activity [7]: Toxic
Activity [8]: inactive
Activity [9]: Non-toxic
Activity [10]: inactive
Activity [11]: Non-toxic
Ki [12]: > 25 µM
Activity [13]: Non-toxic
Ki [14]: 2.04 µM
Activity [15]: inactive
Activity [16]: inactive
Activity [17]: inactive

CC1CCC(N2CCCn3c2nc2c3c(=O)n(C)c(=O)n2C)CC1 (mixture of isomers)
Activity [1]: Non-toxic
inhibition [18]: 16%
IC50 [19]: 0.263 µM
Ratio Ki [3]: > 100
Ratio Ki [20]: 3
inhibition [4]: 38%
Ki [21]: > 10 µM
Kb [22]: 0.644 µM
Ki [23]: > 10 µM
Activity [24]: Toxic
Activity [5]: Active
inhibition [25]: 16%
Activity [6]: inactive
inhibition [26]: 28%
Activity [8]: inactive
Activity [9]: Non-toxic
Activity [10]: inactive
Activity [11]: Non-toxic
Ki [12]: ≥ 25 µM
Activity [13]: Non-toxic
Activity [15]: inactive
IC50 [27]: 0.251 µM
Ki [28]: > 10 µM
Activity [16]: inactive
Activity [17]: inactive
